Results from ChEMBL document CHEMBL3616442, “Unconventional Knoevenagel-type indoles: Synthesis and cell-based studies for the identification of pro-apoptotic agents” (Eur J Med Chem, 2015).

Tests used:
HL-60(TB) = assay: Growth inhibition of human HL-60(TB) cells after 48 hrs by sulforhodamine B assay; type: functional; details: HL-60, 48 h
Procedure, shortened: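 NCI 60-cell-line screen, HL-60(TB) included. Compound given at five 10-fold dilutions from 10^-4 to 10^-8 M. Cells exposed for the last 48 h of a 72 h incubation. Growth or viability estimated by sulforhodamine B protein assay. GI50 is the concentration giving 50% growth inhibition. Values outside the tested range are reported as greater or less than the highest or lowest concentration.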

[1] = Growth inhibition of human EKVX cells after 48 hrs by sulforhodamine B assay; type: functional
Procedure, shortened: (§1)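 NCI 60-cell-line screen. Compounds tested at five 10-fold dilutions from 10^-4 to 10^-8 M. Cells exposed for the last 48 h of a 72 h incubation, growth estimated by sulforhodamine B protein assay. GI50 is the concentration giving 50% growth inhibition. Values beyond the tested range are expressed as greater or lesser than the extreme concentration.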

DU-145 = assay: Growth inhibition of human DU145 cells after 48 hrs by sulforhodamine B assay; type: functional; details: DU-145, 48 h; procedure, shortened: as §1
OVCAR-5 = assay: Growth inhibition of human OVCAR5 cells after 48 hrs by sulforhodamine B assay; type: functional; details: OVCAR-5, 48 h
[2] = Growth inhibition of human NCI-ADR-RES cells after 48 hrs by sulforhodamine B assay; type: functional; procedure, shortened: as §1
SK-MEL-5 = assay: Growth inhibition of human SK-MEL-5 cells after 48 hrs by sulforhodamine B assay; type: functional; details: SK-MEL-5, 48 h
SR = assay: Growth inhibition of human SR cells after 48 hrs by sulforhodamine B assay; type: functional
Malme-3M = assay: Growth inhibition of human MALME-3M cells after 48 hrs by sulforhodamine B assay; type: functional; procedure, shortened: as §1
[3] = Growth inhibition of human BT549 cells after 48 hrs by sulforhodamine B assay; type: functional; details: BT-549, 48 h; procedure, shortened: as §1
K562 = assay: Growth inhibition of human K562 cells after 48 hrs by sulforhodamine B assay; type: functional; details: K562, 48 h; procedure, shortened: as §1
HCT-116 = assay: Growth inhibition of human HCT116 cells after 48 hrs by sulforhodamine B assay; type: functional; details: HCT-116, 48 h; procedure, shortened: as §1
M14 = assay: Growth inhibition of human M14 cells after 48 hrs by sulforhodamine B assay; type: functional; details: M14, 48 h; procedure, shortened: as §1
SNB-19 = assay: Growth inhibition of human SNB19 cells after 48 hrs by sulforhodamine B assay; type: functional; details: SNB-19, 48 h
HOP-62 = assay: Growth inhibition of human HOP62 cells after 48 hrs by sulforhodamine B assay; type: functional; details: HOP-62, 48 h; procedure, shortened: as §1
NCI-H226 = assay: Growth inhibition of human NCI-H226 cells after 48 hrs by sulforhodamine B assay; type: functional; details: NCI-H226, 48 h; procedure, shortened: as §1
U-251 = assay: Growth inhibition of human U251 cells after 48 hrs by sulforhodamine B assay; type: functional; details: U-251, 48 h
MT4 = assay: Antiproliferative activity against human MT4 cells after 96 hrs by MTT assay; type: functional, cell-based; details: MT4, 96 h
Procedure, shortened: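 Exponentially growing MT-4 cells (CD4+ human T-cells carrying integrated HTLV-1 genome), seeded at 1×10^5 cells/mL in RPMI-1640 with 10% FCS and antibiotics. Serial dilutions of compound (DMSO stock 100 mM, diluted in medium), 37 °C, 5% CO₂, 96 h. Viability read by MTT. 50% inhibition versus untreated controls by linear regression. Mean ± SD of three independent determinations.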

CAKI-1 = assay: Growth inhibition of human CAKI-1 cells after 48 hrs by sulforhodamine B assay; type: functional; details: CAKI-1, 48 h; procedure, shortened: as §1
KM12 = assay: Growth inhibition of human KM12 cells after 48 hrs by sulforhodamine B assay; type: functional; details: KM12, 48 h; procedure, shortened: as §1
[4] = Growth inhibition of human LOXIMVI cells after 48 hrs by sulforhodamine B assay; type: functional; details: LOX IMVI; procedure, shortened: as §1
[5] = Growth inhibition of human SF295 cells after 48 hrs by sulforhodamine B assay; type: functional; details: SF-295, 48 h
PC-3 = assay: Growth inhibition of human PC3 cells after 48 hrs by sulforhodamine B assay; type: functional; details: PC-3, 48 h
OVCAR-3 = assay: Growth inhibition of human OVCAR3 cells after 48 hrs by sulforhodamine B assay; type: functional; details: OVCAR-3, 48 h; procedure, shortened: as §1
[6] = Growth inhibition of human HOP92 cells after 48 hrs by sulforhodamine B assay; type: functional; details: HOP-92, 48 h; procedure, shortened: as §1
SN12C = assay: Growth inhibition of human SN12C cells after 48 hrs by sulforhodamine B assay; type: functional
SK-OV-3 = assay: Growth inhibition of human SKOV3 cells after 48 hrs by sulforhodamine B assay; type: functional; details: SK-OV-3, 48 h
OVCAR-4 = assay: Growth inhibition of human OVCAR4 cells after 48 hrs by sulforhodamine B assay; type: functional; details: OVCAR-4, 48 h; procedure, shortened: as §1
SK-MEL-2 = assay: Growth inhibition of human SK-MEL-2 cells after 48 hrs by sulforhodamine B assay; type: functional; details: SK-MEL-2, 48 h
[7] = Growth inhibition of human SF539 cells after 48 hrs by sulforhodamine B assay; type: functional; details: SF-539, 48 h
ACHN = assay: Growth inhibition of human ACHN cells after 48 hrs by sulforhodamine B assay; type: functional; procedure, shortened: as §1
UACC-62 = assay: Growth inhibition of human UACC62 cells after 48 hrs by sulforhodamine B assay; type: functional; details: UACC-62, 48 h
TK-10 = assay: Growth inhibition of human TK10 cells after 48 hrs by sulforhodamine B assay; type: functional; details: TK-10, 48 h
T47D = assay: Growth inhibition of human T47D cells after 48 hrs by sulforhodamine B assay; type: functional
CCRF-CEM = assay: Growth inhibition of human CCRF-CEM cells after 48 hrs by sulforhodamine B assay; type: functional; procedure, shortened: as §1
MCF7 = assay: Growth inhibition of human MCF7 cells after 48 hrs by sulforhodamine B assay; type: functional; details: MCF7, 48 h; procedure, shortened: as §1
A549 = assay: Growth inhibition of human A549 cells after 48 hrs by sulforhodamine B assay; type: functional; details: A549, 48 h; procedure, shortened: as §1
786-0 = assay: Growth inhibition of human 786-0 cells after 48 hrs by sulforhodamine B assay; type: functional; details: 786-0, 48 h; procedure, shortened: as §1
UACC-257 = assay: Growth inhibition of human UACC257 cells after 48 hrs by sulforhodamine B assay; type: functional; details: UACC-257, 48 h
MDA-MB-468 = assay: Growth inhibition of human MDA-MB-468 cells after 48 hrs by sulforhodamine B assay; type: functional; details: MDA-MB-468, 48 h; procedure, shortened: as §1
UO-31 = assay: Growth inhibition of human UO31 cells after 48 hrs by sulforhodamine B assay; type: functional; details: UO-31, 48 h
[8] = Growth inhibition of human MOLT4 cells after 48 hrs by sulforhodamine B assay; type: functional; details: MOLT-4, 48 h; procedure, shortened: as §1
HCT-15 = assay: Growth inhibition of human HCT15 cells after 48 hrs by sulforhodamine B assay; type: functional; details: HCT-15, 48 h; procedure, shortened: as §1
[9] = Growth inhibition of human RPMI8226 cells after 48 hrs by sulforhodamine B assay; type: functional; details: RPMI-8226, 48 h
[10] = Growth inhibition of human RXF393 cells after 48 hrs by sulforhodamine B assay; type: functional; details: RXF 393, 48 h

COc1ccc2[nH]c(-c3ccccc3)c(/C=C(\C#N)S(=O)(=O)c3ccccc3)c2c1
GI50 (HL-60(TB)): 2.4 µM | GI50 [1]: 6.9 µM | GI50 (DU-145): 10.1 µM | GI50 (OVCAR-5): 37.3 µM | GI50 [2]: 3.8 µM | GI50 (SK-MEL-5): 3.1 µM | GI50 (SR): 2.2 µM | GI50 (Malme-3M): 19.4 µM | GI50 [3]: 11.6 µM | GI50 (K562): 1.4 µM | GI50 (HCT-116): 3.7 µM | GI50 (M14): 3.7 µM | GI50 (SNB-19): 13.5 µM | GI50 (HOP-62): 8.3 µM | GI50 (NCI-H226): 9.4 µM | GI50 (U-251): 4.6 µM | EC50 (MT4): 1.3 µM | GI50 (CAKI-1): 4.5 µM | GI50 (KM12): 3 µM | GI50 [4]: 7.4 µM | GI50 [5]: 2.8 µM | GI50 (PC-3): 8.3 µM | GI50 (OVCAR-3): 5 µM | GI50 [6]: 6.1 µM | GI50 (SN12C): 7.8 µM | GI50 (SK-OV-3): 7.1 µM | GI50 (OVCAR-4): 8.3 µM | GI50 (SK-MEL-2): 3.7 µM | GI50 [7]: 5.5 µM | GI50 (ACHN): 12.9 µM | GI50 (UACC-62): 3.8 µM | GI50 (TK-10): 17.5 µM | GI50 (T47D): 5.2 µM | GI50 (CCRF-CEM): 6.5 µM | GI50 (MCF7): 3.9 µM | GI50 (A549): 6 µM | GI50 (786-0): 6.1 µM | GI50 (UACC-257): 4.9 µM | GI50 (MDA-MB-468): 4.2 µM | GI50 (UO-31): 4 µM | GI50 [8]: 4.7 µM | GI50 (HCT-15): 4 µM

CC(=O)/C(=C\c1c(-c2ccccc2)[nH]c2ccccc12)S(C)(=O)=O
GI50 (HL-60(TB)): 2.6 µM | GI50 [1]: 6.4 µM | GI50 [9]: 3 µM | GI50 (DU-145): 3.5 µM | GI50 (OVCAR-5): 16.1 µM | GI50 [2]: 2.1 µM | GI50 (SK-MEL-5): 1.9 µM | GI50 (Malme-3M): 4.8 µM | GI50 [3]: 2.4 µM | GI50 (K562): 0.679 µM | GI50 (HCT-116): 2.9 µM | GI50 (M14): 1.6 µM | GI50 (SNB-19): 3.4 µM | GI50 (HOP-62): 12.1 µM | GI50 (NCI-H226): 27.1 µM | GI50 (U-251): 2.9 µM | EC50 (MT4): 0.5 µM | GI50 (CAKI-1): 5.6 µM | GI50 (KM12): 2.1 µM | GI50 [4]: 3.4 µM | GI50 [5]: 3.9 µM | GI50 (PC-3): 4.5 µM | GI50 (OVCAR-3): 2.3 µM | GI50 [6]: 3.8 µM | GI50 (SN12C): 6.9 µM | GI50 (SK-OV-3): 4.4 µM | GI50 (OVCAR-4): 3.8 µM | GI50 (SK-MEL-2): 8.6 µM | GI50 [7]: 1.9 µM | GI50 (ACHN): 5.8 µM | GI50 [10]: 2.6 µM | GI50 (UACC-62): 3.2 µM | GI50 (TK-10): 13.5 µM | GI50 (T47D): 2.3 µM | GI50 (CCRF-CEM): 4.7 µM | GI50 (MCF7): 2.7 µM | GI50 (A549): 7.3 µM | GI50 (786-0): 3.5 µM | GI50 (UACC-257): 43.8 µM | GI50 (MDA-MB-468): 1.8 µM | GI50 (UO-31): 5.8 µM | GI50 [8]: 4.4 µM | GI50 (HCT-15): 2 µM

COC(=O)/C(=C\c1c(-c2ccccc2)[nH]c2ccccc12)S(C)(=O)=O
GI50 (HL-60(TB)): 3.4 µM | GI50 [1]: 8.9 µM | GI50 [9]: 6.2 µM | GI50 (DU-145): 2.5 µM | GI50 (OVCAR-5): 19.6 µM | GI50 [2]: 3.3 µM | GI50 (SR): 8.1 µM | GI50 (Malme-3M): 12.2 µM | GI50 [3]: 4.3 µM | GI50 (HCT-116): 4.2 µM | GI50 (M14): 3.3 µM | GI50 (SNB-19): 8.7 µM | GI50 (HOP-62): 10.7 µM | GI50 (NCI-H226): 5 µM | GI50 (U-251): 3.6 µM | EC50 (MT4): 0.4 µM | GI50 (CAKI-1): 1.8 µM | GI50 (KM12): 1.5 µM | GI50 [4]: 5.1 µM | GI50 [5]: 3.1 µM | GI50 (PC-3): 4.2 µM | GI50 (OVCAR-3): 1.9 µM | GI50 [6]: 6.6 µM | GI50 (SN12C): 3.1 µM | GI50 (SK-OV-3): 12.1 µM | GI50 (OVCAR-4): 6.2 µM | GI50 (SK-MEL-2): 11.8 µM | GI50 [7]: 3.1 µM | GI50 (ACHN): 9.2 µM | GI50 [10]: 7.2 µM | GI50 (UACC-62): 3.3 µM | GI50 (TK-10): 7.7 µM | GI50 (T47D): 2.8 µM | GI50 (CCRF-CEM): 7.6 µM | GI50 (MCF7): 2.9 µM | GI50 (A549): 5.3 µM | GI50 (786-0): 7.5 µM | GI50 (UACC-257): 11.2 µM | GI50 (MDA-MB-468): 5.4 µM | GI50 (UO-31): 5.5 µM | GI50 [8]: 4.7 µM | GI50 (HCT-15): 2.4 µM
